Assay results taken from ChEMBL document CHEMBL5712071, “BET bromodomain protein inhibition is a therapeutic option for medulloblastoma” (Oncotarget, 2013).
Active and inactive are the calls of the source. The rule behind the calls is not given here.

Assays:
D341 cell line [1] = assay: Anti-proliferative activity against human D341 cells assessed as reduction in cell viability incubated for 48 hrs by MTT assay; type: functional, cell-based; conditions: D341, 48 h
Method in brief: (§1)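 Cells seeded in triplicate at 2 × 10^3 per well and allowed to adhere for 24h. JQ1 was given as serial dilutions in full medium, 1nM-6µM, from a 10 mM DMSO stock. Viability was read by MTT at each time point and IC50 derived from dose-response curves. Culture media were RPMI 1640/10% FCS for HD-MB3 (plus 1% NEAA), ONS-76, Daoy and UW-228, and EMEM/10% FCS for D-283 and D-341.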

ONS-76 [2] = assay: Anti-proliferative activity against human ONS-76 cells assessed as reduction in cell viability incubated for 120 hrs by MTT assay; type: functional, cell-based; conditions: ONS-76, 120 h; method in brief: as §1
Daoy [3] = assay: Antiproliferative activity against human Daoy cells at 500 nM incubated for 72 hrs by BrdU ELISA method; type: functional, cell-based
Method in brief: (§2)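 Cells seeded in triplicate at 2 × 10^3 per well with 24h adherence, then treated with 500 nM JQ1 or DMSO control for 72h. Proliferation was measured by BrdU incorporation ELISA. Experiments were run independently at least 3 times.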

ONS-76 [4] = assay: Induction of senescence in human ONS-76 cells assessed as increase in population of cells in G1 phase at 500 nM incubated for 72 hrs by fluorometric SA-beta-gal activity assay; type: functional, cell-based
Method in brief: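 Senescence read as fluorometric SA-β-gal activity. Cells seeded 2 × 10^3 per well in triplicate and allowed 24h to adhere, then exposed to 500 nM JQ1 or DMSO control for 72h. Assayed per kit protocol. Experiments repeated at least 3 times.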

[5] = target: Bromodomain-containing protein 4 (Homo sapiens) (UniProt O60885); conditions: HD-MB03, dose 500.0 nM, time 12.0 hrs
D341 cell line [6] = assay: Anti-proliferative activity against human D341 cells assessed as reduction in cell viability incubated for 72 hrs by MTT assay; type: functional, cell-based; conditions: D341, 72 h; method in brief: as §1
ONS-76 [7] = assay: Anti-proliferative activity against human ONS-76 cells assessed as reduction in cell viability incubated for 96 hrs by MTT assay; type: functional, cell-based; conditions: ONS-76, 96 h; method in brief: as §1
HD-MB03 [8] = assay: Inhibition of BRD4 female athymic (nu/nu) mouse xenografted with human HD-MB03 cells as reduction in MYC mRNA expression in tumor at 50 mg/kg, ip administered at 0, 12, 24 and 36 hrs over 2-day course by RT-PCR analysis; type: functional, organism-based
Method in brief: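 Same flank HD-MB3 xenografts in female nu/nu mice. Given 4 i.p. doses of JQ1 50 mg/kg (or DMSO) at 0, 12, 24 and 36h; tumours excised 4h after the last dose and snap-frozen. MYC measured by RT-PCR (mean ± S.D.) or western blot with β-actin loading control, 3 tumours per group.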

UW228 [9] = assay: Induction of apoptosis in human UW228 cells assessed as increase in population of cells in G1 phase at 500 nM incubated for 72 hrs by flow cytometry; type: functional, cell-based
UW228 [10] = assay: Induction of apoptosis in human UW228 cells assessed as increase in population of cells in sub-G1 phase at 500 nM incubated for 72 hrs by flow cytometry; type: functional, cell-based
Method in brief: (§3)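 PI flow cytometry: cells seeded in triplicate, adhered 24h, then exposed to 500 nM JQ1 or DMSO control (methods give 48h culture, legend gives 72h). Harvested by trypsin, washed 3 times in PBS, stained with propidium iodide 15 min, DNA content read by flow cytometry. Sub-G1 fraction taken as apoptotic. Experiments repeated at least 3 times.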

[11] = target: Bromodomain-containing protein 4 (Homo sapiens) (UniProt O60885); conditions: HD-MB03, dose 500.0 nM, time 96.0 hrs
[12] = target: Bromodomain-containing protein 4 (Homo sapiens) (UniProt O60885); conditions: ONS-76, dose 500.0 nM, time 24.0 hrs
D283 Med [13] = assay: Antiproliferative activity against human D283 cells at 500 nM incubated for 72 hrs by BrdU ELISA method; type: functional, cell-based; method in brief: as §2
[14] = target: Bromodomain-containing protein 4 (Homo sapiens) (UniProt O60885); conditions: HD-MB03, dose 500.0 nM, time 72.0 hrs
D341 cell line [15] = assay: Induction of apoptosis in human D341 cells assessed as increase in population of cells in G1 phase at 500 nM incubated for 72 hrs by ELISA; type: functional, cell-based
D283 Med [16] = assay: Anti-proliferative activity against human D283 cells assessed as reduction in cell viability incubated for 48 hrs by MTT assay; type: functional, cell-based; method in brief: as §1
D283 Med [17] = assay: Anti-proliferative activity against human D283 cells assessed as reduction in cell viability incubated for 96 hrs by MTT assay; type: functional, cell-based; method in brief: as §1
D341 cell line [18] = assay: Induction of apoptosis in human D341 cells assessed as increase in population of cells in sub-G1 phase at 500 nM incubated for 72 hrs by ELISA; type: functional, cell-based
[19] = target: Bromodomain-containing protein 4 (Homo sapiens) (UniProt O60885); conditions: D341 cell line, dose 500.0 nM, time 24.0 hrs
D283 Med [20] = assay: Induction of apoptosis in human D283 cells assessed as increase in population of cells in G1 phase at 500 nM incubated for 72 hrs by ELISA; type: functional, cell-based
Daoy [21] = assay: Induction of apoptosis in human Daoy cells assessed as increase in population of cells in G1 phase at 500 nM incubated for 72 hrs by ELISA; type: functional, cell-based
D341 cell line [22] = assay: Anti-proliferative activity against human D341 cells assessed as reduction in cell viability incubated for 96 hrs by MTT assay; type: functional, cell-based; conditions: D341, 96 h; method in brief: as §1
[23] = target: Bromodomain-containing protein 4 (Homo sapiens) (UniProt O60885); conditions: Daoy, dose 500.0 nM, time 72.0 hrs
[24] = target: Bromodomain-containing protein 4 (Homo sapiens) (UniProt O60885); conditions: D283 Med, dose 500.0 nM, time 24.0 hrs
ONS-76 [25] = assay: Induction of apoptosis in human ONS-76 cells assessed as increase in population of cells in sub-G1 phase at 500 nM incubated for 72 hrs by flow cytometry; type: functional, cell-based; method in brief: as §3
[26] = target: Bromodomain-containing protein 4 (Homo sapiens) (UniProt O60885); conditions: UW228, dose 500.0 nM, time 72.0 hrs
HD-MB03 [27] = assay: Anti-proliferative activity against human HD-MB03 cells assessed as reduction in cell viability incubated for 72 hrs by MTT assay; type: functional, cell-based; conditions: HD-MB03, 72 h; method in brief: as §1
Daoy [28] = assay: Induction of apoptosis in human Daoy cells assessed as increase in population of cells in sub-G1 phase at 500 nM incubated for 72 hrs by ELISA; type: functional, cell-based
[29] = target: Bromodomain-containing protein 4 (Homo sapiens) (UniProt O60885); conditions: Daoy, dose 500.0 nM, time 24.0 hrs

Cc1sc2c(c1C)C(c1ccc(Cl)cc1)=N[C@@H](CC(=O)OC(C)(C)C)c1nnc(C)n1-2
IC50 (D341 cell line [1]): 924 nM
IC50 (ONS-76 [2]): 123 nM
Activity (Daoy [3]): Active
Activity (ONS-76 [4]): Active
inhibition [5]: Active
IC50 (D341 cell line [6]): 244 nM
IC50 (ONS-76 [7]): 175 nM
inhibition (HD-MB03 [8]): Active
Activity (UW228 [9]): Active
Activity (UW228 [10]): Active
inhibition [11]: inactive
inhibition [12]: Active
Activity (D283 Med [13]): Active
inhibition [14]: 10%
Activity (D341 cell line [15]): Active
IC50 (D283 Med [16]): > 1000 nM
IC50 (D283 Med [17]): 256 nM
Activity (D341 cell line [18]): Active
inhibition [19]: Active
Activity (D283 Med [20]): Active
Activity (Daoy [21]): Active
IC50 (D341 cell line [22]): 157 nM
inhibition [23]: Active
inhibition [24]: Active
Activity (ONS-76 [25]): Active
inhibition [26]: Active
IC50 (HD-MB03 [27]): 78 nM
Activity (Daoy [28]): Active
inhibition [29]: Active
